Active and inactive are the calls of the source. The rule behind the calls is not given here.
Columns and labels:
RAW264.7 [1] = experiment: Antiinflammatory activity in mouse RAW264.7 cells assessed as inhibition of LPS-induced nitrite production treated 30 mins before LPS challenge measured after 24 hrs by Griess method; type: functional, cell-based
Outline: (§1)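 RAW 264.7 cells pre-incubated 30 min with compound (1, 2, 5, 10, 25 µM; range tested up to 50 µM), then LPS 250 ng/ml for 24 h. Medium nitrite measured by Griess reaction (sulfanilamide/naphthylethylenediamine in phosphoric acid, 10 min room temperature), read spectrophotometrically. IC50 is the concentration giving 50% inhibition of NO release. Three independent experiments in triplicate.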

[2] = Cytotoxicity against LPS-stimulated mouse RAW264.7 cells assessed as cell viability at 1 uM after 24 hrs by MTT assay; type: cell-based; settings: LPS-stimulated RAW264.7 cells, read-out: Activity
Outline: (§2)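 RAW 264.7 cells plated at 10⁵ cells/well, pre-incubated 30 min with compound (1-25 µM), then LPS 250 ng/ml for 24 h. MTT added for 4 h at 37 °C; formazan dissolved in DMSO, absorbance read at 540 nm. Viability expressed relative to untreated controls. Triplicate wells, at least three independent experiments.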

RAW264.7 [3] = experiment: Antiinflammatory activity in mouse RAW264.7 cells assessed as inhibition of LPS-induced PGE2 production treated 30 mins before LPS challenge measured after 24 hrs by ELISA; type: functional, cell-based
Outline: (§3)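 RAW 264.7 macrophages pretreated 30 min with compound, then stimulated with LPS 250 ng/ml for 24 h. PGE2 in culture medium quantified in duplicate by EIA kit. IC50 is the concentration giving 50% inhibition of PGE2 release. Three independent experiments in triplicate.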

RAW264.7 [4] = experiment: Cytotoxicity against LPS-stimulated mouse RAW264.7 cells assessed as cell viability at 10 uM after 24 hrs by MTT assay; type: cell-based; settings: raw264.7, 24 h; outline: as §2
RAW264.7 [5] = experiment: Cytotoxicity against LPS-stimulated mouse RAW264.7 cells assessed as cell viability at 25 uM after 24 hrs by MTT assay; type: cell-based; settings: raw264.7, 24 h; outline: as §2
RAW264.7 [6] = experiment: Antiinflammatory activity in mouse RAW264.7 cells assessed as inhibition of LPS-induced nitrite production at 50 uM treated 30 mins before LPS challenge measured after 24 hrs by Griess method; type: functional, cell-based; outline: as §1
RAW264.7 [7] = experiment: Antiinflammatory activity in mouse RAW264.7 cells assessed as inhibition of LPS-induced nitrite production at 25 uM treated 30 mins before LPS challenge measured after 24 hrs by Griess method; type: functional, cell-based; outline: as §1
RAW264.7 [8] = experiment: Antiinflammatory activity in mouse RAW264.7 cells assessed as inhibition of LPS-induced PGE2 production at 25 uM treated 30 mins before LPS challenge measured after 24 hrs by ELISA; type: functional, cell-based; outline: as §3
Mus musculus [9] = experiment: Antiinflammatory activity in Swiss mouse assessed as reduction of 12-O-tetradecanoylphorbol acetate-induced ear swelling at 0.25 to 1 mg/ear administered topically measured after 4 hrs; type: functional, organism-based
Outline: (§4)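 TPA ([…]) applied to inner and outer surfaces of right ear of Swiss mice (20-25 g); test agent applied topically in acetone 30 min before TPA. Mice killed after 4 h; equal ear punches weighed, edema as right-over-left weight increase. MPO measured in saline homogenate supernatants (10,000g, 15 min, 4 °C) with tetramethylbenzidine substrate, pH 5.4 phosphate. Three independent experiments in triplicate.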

Mus musculus [10] = experiment: Antiinflammatory activity in Swiss mouse ear homogenates assessed as reduction of 12-O-tetradecanoylphorbol acetate-induced myeloperoxidase activity at 0.25 to 1 mg/ear administered topically measured after 4 hrs; type: functional, organism-based; outline: as §4

Row | SMILES | IC50 (RAW264.7 [1]) | IC50 (RAW264.7 [3]) | Activity (Mus musculus [10]) | viability at 24 h, 1 µM [2] | inhibition (RAW264.7 [1]) | Activity (RAW264.7 [4]) | inhibition (RAW264.7 [3]) | Activity (RAW264.7 [5]) | inhibition (RAW264.7 [6]) | inhibition (RAW264.7 [7]) | inhibition (RAW264.7 [8]) | Activity (Mus musculus [9])
1 | CCCCCCCCCCCC(=O)OCC[C@@H](C)CC[C@@H]1[C@@]2(C)CCCC(C)(C)[C@@H]2CC[C@@]1(C)O | > 50 µM | > 50 µM |  | 80% |  |  |  |  |  |  |  | 
2 | C[C@H](CC=O)CC[C@@H]1[C@@]2(C)CCCC(C)(C)[C@@H]2CC[C@@]1(C)O | > 50 µM | > 50 µM |  | 80% |  |  |  |  |  |  |  | 
3 | CC(=O)OCC[C@@H](C)CC[C@@H]1[C@@]2(C)CCCC(C)(C)[C@@H]2CC[C@@]1(C)O | 15 µM | 25 µM |  | 90% | Dose-dependent effect | Non-toxic | Dose-dependent effect |  |  |  |  | 
4 | CC(=N)NCc1cccc(CN)c1 |  |  |  |  |  |  |  |  | Active |  |  | 
5 | C[C@@H](CC[C@@H]1[C@@]2(C)CCCC(C)(C)[C@@H]2CC[C@@]1(C)O)CC(=O)O [LABDANIC ACID] | > 50 µM | > 50 µM |  | 80% |  |  |  |  |  |  |  | 
6 | C[C@H](CCOC(=O)c1ccc(Br)cc1)CC[C@@H]1[C@@]2(C)CCCC(C)(C)[C@@H]2CC[C@@]1(C)O | > 50 µM | > 50 µM |  | 80% |  |  |  |  |  |  |  | 

The next lines start with results.

Row | IC50 (RAW264.7 [1]) | IC50 (RAW264.7 [3]) | Activity (Mus musculus [10]) | SMILES | viability at 24 h, 1 µM [2] | inhibition (RAW264.7 [1]) | Activity (RAW264.7 [4]) | inhibition (RAW264.7 [3]) | Activity (RAW264.7 [5]) | inhibition (RAW264.7 [6]) | inhibition (RAW264.7 [7]) | inhibition (RAW264.7 [8]) | Activity (Mus musculus [9])
7 | 15 µM | 25 µM |  | C[C@H](CCO)CC[C@@H]1[C@@]2(C)CCCC(C)(C)[C@@H]2CC[C@@]1(C)O [LABDANEDIOL] | 40% | Dose-dependent effect | Toxic | Dose-dependent effect |  |  |  |  | 
8 | 15 µM | 20 µM |  | CC1=C(CC[C@H](C)CCO)[C@@]2(C)CCCC(C)(C)[C@@H]2CC1 | 75% | Dose-dependent effect |  | Dose-dependent effect | Toxic |  |  |  | 
9 | 5 µM | 10 µM | Active | COC(=O)C[C@@H](C)CC[C@@H]1[C@@]2(C)CCCC(C)(C)[C@@H]2CC[C@@]1(C)O [LABDANIC ACID METHYL ESTER] | 95% | Dose-dependent effect | Non-toxic | Dose-dependent effect |  |  | Active | Active | Active
10 | 10 µM | 25 µM |  | C[C@H](CCO)CC[C@@]1(C)C2=C(CC[C@@H]1C)C(C)(C)CCC2 | 75% | Dose-dependent effect |  | Dose-dependent effect | Toxic |  |  |  | 
